Experimental data from ChEMBL document CHEMBL3822453 (J Med Chem, 2016).
One block for each compound: values may come before it. The source made the active and inactive calls. No cut-off for these calls is given here.

Experiments:
[1] = molecular target: T1, DNA repair protein RAD51 homolog 1 (Homo sapiens, UniProt Q06609); assay: Inhibition of human N-terminal 6-histidine/Avi-tagged recombinant RAD51 expressed in Escherichia coli BL21(DE3) assessed as D-loop formation using 5'-32P-labeled 90-mer ssDNA as substrate preincubated for 10 mins followed by substrate addition with subsequent incubation with substrate for 5 mins measured after 20 mins in presence of supercoiled pRS306 dsDNA by agarose gel electrophoresis
T1 sequence (Q06609 whole entry): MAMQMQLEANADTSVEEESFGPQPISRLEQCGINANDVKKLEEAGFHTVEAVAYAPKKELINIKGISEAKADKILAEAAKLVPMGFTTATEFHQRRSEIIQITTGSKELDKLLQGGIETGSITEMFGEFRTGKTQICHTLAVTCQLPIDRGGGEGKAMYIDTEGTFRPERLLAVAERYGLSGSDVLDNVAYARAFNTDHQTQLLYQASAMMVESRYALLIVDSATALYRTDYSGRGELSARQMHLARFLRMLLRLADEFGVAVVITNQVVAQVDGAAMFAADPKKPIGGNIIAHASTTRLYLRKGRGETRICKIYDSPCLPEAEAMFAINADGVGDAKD

[2] = molecular target: T2, DNA repair protein RAD51 homolog 1 (Homo sapiens) (UniProt Q06609); settings: 5 to 100 uM
T2 sequence (whole entry): T1 sequence (Q06609 whole entry)

[3] = molecular target: T1, DNA repair protein RAD51 homolog 1; assay: Inhibition of Escherichia coli BL21(DE3) expressing human N-terminal 6-histidine/Avi-tagged RAD51 binding to 5'-Alexa488-oligo-dT45 ssDNA preincubated for 40 mins followed by substrate addition measured after 40 mins by fluorescence polarization based microplate method
How it was run: (§1)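 Human RAD51 preincubated with compound in DMSO at 37 °C for 40 min, then 5'-Alexa488-oligo-dT45 added and incubated another 40 min at 37 °C. Buffer: 20 mM HEPES pH 7.5, 2 mM ATP, 10 mM MgCl2, 0.1 mM TCEP. IC50 from least-squares dose–response fits with standard error.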

[4] = molecular target: T1, DNA repair protein RAD51 homolog 1; assay: Inhibition of RAD51-mediated homologous recombination in human HEK293-DR-GFP cells transfected with pCBASce expressing I-Sce-I after 24 hrs following transfection by 7-aminoactinomycin D staining based flow cytometry
[5] = molecular target: T1, DNA repair protein RAD51 homolog 1; assay: Inhibition of Escherichia coli BL21(DE3) expressing human N-terminal 6-histidine/Avi-tagged RAD51 binding to 5'-Alexa488-oligo-dT45 ssDNA at 5 to 100 uM preincubated for 40 mins followed by substrate addition measured after 40 mins by fluorescence polarization based microplate method; settings: read-out: Imax
How it was run: as §1, with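 “TCEP. Final: 0.2 µM RAD51, 2.22 nM ssDNA, 30 mM NaCl, 4% DMSO. Fluorescence polarization read at 485/535 nm.” for “TCEP.”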

[6] = molecular target: T1, DNA repair protein RAD51 homolog 1; assay: Inhibition of Escherichia coli BL21(DE3) expressing human N-terminal 6-histidine/Avi-tagged RAD51 binding to circular pRS306 virion ssDNA preincubated for 40 mins followed by ssDNA addition measured after 5 mins by agarose gel electrophoresis
[7] = molecular target: T1, DNA repair protein RAD51 homolog 1; assay: Effect on stabilization of Escherichia coli BL21(DE3) expressing human N-terminal 6-histidine/Avi-tagged RAD51-circular pRS306 virion ssDNA nucleoprotein filament at 30 uM after 40 mins in presence of NaCl by SYBR gold staining based agarose gel electrophoresis; assay type: ADME
[8] = molecular target: T2, DNA repair protein RAD51 homolog 1 (Homo sapiens); settings: 40 uM
[9] = system: PC-3; assay: Cytotoxicity against human PC3 cells assessed as cell survival treated with ionizing radiation followed by compound addition after 7 to 11 days by crystal violet staining based colony counting method; assay type: functional
How it was run: (§2)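 Cells grown to subconfluence, X-irradiated at 1.5 Gy/min, trypsinized and seeded at 1000–1500 cells/well in complete medium with 0.5% DMSO plus compound at the indicated dose, kept through outgrowth. Incubated 7–11 days until colonies of ≥50 cells. Stained ≥30 min at room temperature in 6% glutaraldehyde + 0.5% crystal violet, then counted automatically. PC-3 grown in DMEM:F12 (1:1) with 10% FCS.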

[10] = system: Saccharomyces cerevisiae; assay: (§3) Inhibition of Saccharomyces cerevisiae RAD52 D-loop activity using 5'-32P-labeled 90-mer ssDNA as substrate up to 100 uM preincubated for 10 mins followed by substrate addition with subsequent incubation with substrate for 5 mins measured after 20 mins in presence of supercoiled pRS306 dsDNA by agarose gel electrophoresis
How it was run: (§4)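 Yeast Rad51 (1 µM) with Rad52 (2 µM), or E. coli RecA (0.4 µM), preincubated with compound at 37 °C for 10 min. 32P 90-mer ssDNA added with 1 mM MgCl2 for 5 min, then supercoiled pRS306 with MgCl2 raised to 10 mM for 20 min. dsDNA step in 20 mM HEPES pH 7.5, 2 mM ATP, 10 nM ssDNA, 4.5 nM dsDNA. Read by agarose gel and phosphorimaging.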

[11] = system: HEK293; assay: Effect on RAD51 levels in soluble nuclear fraction of HEK293-DR-GFP cells at 20 uM after 8 hrs by Western blot analysis; assay type: ADME, cell-based; settings: human, hek293, 8 h
How it was run: (§5)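 Subconfluent 293-DR-GFP cells grown with compound for the indicated time. Fractionated at 4 °C: hypotonic buffer on ice 15 min (cytosol); pellet in hypotonic buffer + 0.5 M NaCl 15 min (soluble nuclear); RIPA extraction three times 5 min, insoluble pellet kept (chromatin). Fractions run on 10% SDS-PAGE, blotted to PVDF, probed with rabbit anti-RAD51 (1:2000) or anti-PCNA (1:1000), read by ECL.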

[12] = system: HEK293; assay: Effect on RAD51 levels in chromatin fraction of HEK293-DR-GFP cells at 20 uM after 8 hrs by Western blot analysis; assay type: cell-based; settings: human, hek293, 8 h; how it was run: as §5
[13] = system: Escherichia coli; assay: as §3, with “Escherichia coli RecA” for “Saccharomyces cerevisiae RAD52”; how it was run: as §4
[14] = system: U2OS; assay: Cytotoxicity against human U2OS cells assessed as cell survival treated with ionizing radiation followed by compound addition after 7 to 11 days by crystal violet staining based colony counting method; assay type: functional; how it was run: as §2
[15] = molecular target: T1, DNA repair protein RAD51 homolog 1; assay: Effect on stabilization of Escherichia coli BL21(DE3) expressing human N-terminal 6-histidine/Avi-tagged RAD51-circular pRS306 virion ssDNA nucleoprotein filament at 100 uM after 40 mins in presence of NaCl by SYBR gold staining based agarose gel electrophoresis; assay type: ADME
[16] = system: HEK293; assay: Induction of single strand annealing activity in human HEK293-SA-GFP cells transfected with pCBASce expressing I-Sce-I up to 40 uM at 24 hrs post transfection by 7-aminoactinomycin D staining based flow cytometry; assay type: functional, cell-based
How it was run: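 293-DR-GFP (HR) or 293-SA-GFP (SSA) reporter cells electroporated (325 V, 975 µF) with 37.5 µg/mL I-SceI plasmid pCBASce or empty pCAGGS control. Seeded in complete DMEM + 0.5% DMSO with compound added at transfection, grown out 24 h. Cells resuspended with 1 µg/mL 7-AAD for flow cytometry, dead/apoptotic cells gated out, GFP-positive fraction scored among live cells.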

[17] = system: Saccharomyces cerevisiae; assay: as §3, with “RAD51” for “RAD52”; how it was run: as §4
[18] = system: MCF7; assay: Cytotoxicity against human MCF7 cells assessed as cell survival treated with ionizing radiation followed by compound addition after 7 to 11 days by crystal violet staining based colony counting method; assay type: functional; how it was run: as §2
[19] = molecular target: T1, DNA repair protein RAD51 homolog 1; assay: Inhibition of IR-induced RAD51 accumulation in HEK293-DR-GFP cells subnuclear foci at 20 uM after 8 hrs by fluorescence microscopy; assay type: cell-based
How it was run: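 293-DR-GFP cells grown on coverslips for 2 days, X-irradiated at 1.5 Gy/min, fixed after 0, 2, 4 or 8 h outgrowth. Paraformaldehyde fixation and Triton permeabilization. Stained with rabbit anti-RAD51 plus anti-RPA or anti-γH2AX, DAPI counterstain. At least 100 nuclei scored per condition.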

[20] = system: HEK293; assay: Effect on RAD51 levels in cytosol of HEK293-DR-GFP cells at 20 uM after 8 hrs by Western blot analysis; assay type: ADME, cell-based; settings: human; how it was run: as §5

SMILES: COc1ccc2c(c1)NC(c1ccc(N(C)C)cc1)c1cccn1-2 (racemic)
- Imax [2]: 17%

SMILES: COc1ccc2c(c1)nc(-c1ccc(O)cc1)c1cccn12
- Imax [2]: 13%

SMILES: O=C1C(Cl)=C(N2CCOCC2)C(=O)N1c1ccc(Cl)c(Cl)c1
- Activity [6]: Dose-dependent effect
- Activity [7]: Active

SMILES: CCNc1ccc(-c2nc3ccccc3n3cccc23)cc1
- Activity [9]: Active
- Imax [2]: 91%
- inhibition [10]: inactive
- Activity [11]: Non-toxic
- Activity [12]: Non-toxic
- inhibition [13]: inactive
- Activity [14]: Active
- Activity [15]: Not Active
- Activity [16]: inactive
- inhibition [17]: inactive
- Activity [18]: Active
- inhibition (INH) [19]: Not Active
- Activity [7]: Not Active
- Activity [20]: Non-toxic

SMILES: CN(C)c1ccc(-c2nc3cc(F)ccc3n3cccc23)cc1
- IC50 [1]: > 100 µM

SMILES: c1ccc2c(c1)nc(-c1ccc(N3CCOCC3)cc1)c1cccn12
- Imax [2]: 68%
- IC50 [3]: > 100 µM

SMILES: Nc1cccc(-c2nc3ccccc3n3cccc23)c1
- IC50 [3]: > 100 µM

SMILES: c1ccc2c(c1)nc(-c1ccncc1)c1cccn12
- IC50 [3]: > 100 µM

SMILES: COc1ccc2c(c1)nc(-c1ccc(N(C)C)cc1)c1cccn12
- Imax [2]: 67%

SMILES: COc1ccc2c(c1)nc(-c1ccc(N)cc1)c1cccn12
- Imax [2]: 100%

SMILES: FC(F)(F)Oc1ccc(-c2nc3ccccc3n3cccc23)cc1
- IC50 [1]: > 100 µM

SMILES: COc1ccc2c(c1)nc(-c1ccc([N+](=O)[O-])cc1)c1cccn12
- IC50 [1]: > 100 µM

More lines, now with the values ahead:

- IC50 [1]: > 100 µM
SMILES: c1ccc2c(-c3nc4ccccc4n4cccc34)cccc2c1

- IC50 [1]: > 100 µM
SMILES: c1ccc2c(c1)nc(-c1ccc(N3CCCC3)cc1)c1cccn12

- Imax [2]: 91%
SMILES: CN(C)c1ccc(-c2nc3cc(O)ccc3n3cccc23)cc1

- IC50 [1]: > 100 µM
- IC50 [3]: > 100 µM
SMILES: O=[N+]([O-])c1ccc(-c2nc3ccccc3n3cccc23)cc1

- IC50 [1]: 21.3 µM
- IC50 [4]: 13.1 µM
- Emax [5]: 33%
SMILES: COc1ccc2c(c1)NC(c1ccc(N(C)C)cc1)c1cccn1-2 (stereo in doubt; 1) [listing 1 of 2 here]

- IC50 [1]: > 100 µM
SMILES: O=[N+]([O-])c1ccc(-c2nc3cc(O)ccc3n3cccc23)cc1

- Imax [2]: 74%
- inhibition [8]: 83%
SMILES: COc1ccc2c(c1)NC(c1ccc(N(C)C)cc1)c1cccn1-2 (stereo in doubt; 1) [listing 2 of 2 here]

- IC50 [1]: > 100 µM
SMILES: C1=C(c2nc3ccccc3n3cccc23)CCCC1

- IC50 [1]: > 100 µM
- IC50 [3]: > 100 µM
SMILES: Oc1ccc(-c2nc3ccccc3n3cccc23)cc1

- IC50 [1]: > 100 µM
- IC50 [3]: > 100 µM
SMILES: O=[N+]([O-])c1cccc(-c2nc3ccccc3n3cccc23)c1

- Imax [2]: 53%
SMILES: Oc1ccc2c(c1)nc(-c1cccnc1)c1cccn12

- Imax [2]: 74%
- IC50 [3]: > 100 µM
SMILES: COc1ccc2c(c1)nc(-c1cccnc1)c1cccn12

- IC50 [1]: > 100 µM
SMILES: CN(C)c1ccc(-c2nc3cc(F)c(F)cc3n3cccc23)cc1
